# Assay results reported in ChEMBL document CHEMBL3611983, “Highly Potent and Selective MT2 Melatonin Receptor Full Agonists from Conformational Analysis of 1-Benzyl-2-acylaminomethyl-tetrahydroquinolines” (J Med Chem, 2015).
# Assays:
# [1] = target: T1, Melatonin receptor type 1A (Homo sapiens, UniProt P48039); test: Intrinsic activity at human MT1 receptor transfected in CHO cell membranes after 1 hr by [35S]GTPgammaS binding assay; type: functional
# In short: (§1)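 Transfected CHO membranes at 20 μg/mL were incubated in 20 mM HEPES pH 7.4 with 100 mM NaCl, 3 μM GDP, 3 mM MgCl2 and 20 μg/mL saponin. 0.2 nM [35S]GTPγS was added and incubation ran 1 h at room temperature. Nonspecific binding was defined by 10 μM GTPγS, with 1 μM melatonin as reference. Filtration was on GF/B. Curves used 7 concentrations in duplicate, giving EC50 and Emax.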
# [2] = Displacement of 2-[125I]-Iodomelatonin from human MT2 receptor transfected in CHO cell membranes after 120 mins
# In short: (§2)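 Membranes from CHO cells stably expressing the receptor were pelleted and homogenized in Tris 5 mM/EDTA 2 mM, then held at -80 °C. Assay buffer was 50 mM Tris-HCl pH 7.4 with 5 mM MgCl2. Radioligand was 20 pM, with nonspecific binding defined by 1 μM melatonin.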
# [3] = target: T1, Melatonin receptor type 1A; test: Displacement of 2-[125I]-Iodomelatonin from human MT1 receptor transfected in CHO cell membranes after 120 mins; in short: as §2
# [4] = (§3) Intrinsic activity at human MT2 receptor transfected in CHO cell membranes after 1 hr by [35S]GTPgammaS binding assay; in short: as §1
# CHO = test: as §3; in short: as §1
# Homo sapiens = species on record: Homo sapiens; test: Selectivity ratio of Ki for human MT1 receptor to Ki for human MT2 receptor
# T1 sequence (P48039 whole entry): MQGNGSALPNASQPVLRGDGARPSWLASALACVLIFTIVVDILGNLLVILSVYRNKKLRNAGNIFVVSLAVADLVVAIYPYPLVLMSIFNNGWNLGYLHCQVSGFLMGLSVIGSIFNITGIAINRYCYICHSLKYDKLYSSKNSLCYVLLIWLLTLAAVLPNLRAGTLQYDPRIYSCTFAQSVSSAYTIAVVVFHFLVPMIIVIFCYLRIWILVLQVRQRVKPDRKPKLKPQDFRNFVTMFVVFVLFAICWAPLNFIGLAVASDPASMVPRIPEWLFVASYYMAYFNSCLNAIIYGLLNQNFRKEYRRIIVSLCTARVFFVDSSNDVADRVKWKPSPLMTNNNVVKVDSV
SMILES,EC50 [1] [nM],Emax [1] [%],Ki [2] [nM],Ki [3] [nM],EC50 [4] [nM],Emax (CHO) [%],Ratio Ki (Homo sapiens)
CC(=O)NC[C@H]1CCc2ccccc2N1Cc1ccccc1,192,52,0.1,45,1.9,80,
CC(=O)NC[C@@H]1CCc2ccccc2N1Cc1ccccc1,,,6.2,122,19,60,
CCC(=O)NCc1ccc2c(OC)cccc2n1,,,4450,> 10000,,,
CCC(=O)NCC1CCc2c(cccc2OC)N1 (racemic),906,70,21,57,165,98,
CCC(=O)NCC1CCc2ccccc2N1 (racemic),242,37,2.2,13,27,,
CCNC(=O)NCC1CCc2c(cccc2OC)N1 (racemic),,,114,480,,,
CCNC(=O)NCC1CCc2ccccc2N1 (racemic),2420,30,17,115,356,80,
CCNC(=S)NCC1CCc2c(cccc2OC)N1 (racemic),,,> 1000,> 1000,,,
CCNC(=S)NCC1CCc2ccccc2N1 (racemic),2660,35,90,305,1430,72,
CCNC(=O)NCC1CCc2c(OC)cccc2N1C (racemic),160,92,1.4,5,10,105,
CCNC(=O)NCC1CCc2ccccc2N1C (racemic),110,69,3.4,5.3,6.2,97,
CCNC(=O)NCC1CCc2c(OC)cccc2N1Cc1ccccc1 (racemic),393,44,2.9,132,13,107,
CCC(=O)NCC1CCc2c(OC)cccc2N1Cc1ccccc1 (racemic),177,79,0.001,17,0.9,111,> 10000
CCC(=O)NCC1CCc2cc(OC)ccc2N1Cc1ccccc1 (racemic),,,1.5,186,4.6,75,
CCC(=O)NCC1CCc2ccc(OC)cc2N1Cc1ccccc1 (racemic),,,26,214,25,42,
CCC(=O)NCC1CCc2ccccc2N1Cc1ccccc1 (racemic),36,42,0.09,37,0.4,73,> 400
CC(=O)NCC1CCc2ccccc2N1Cc1ccccc1 (racemic),31,35,0.04,45,0.4,60,
O=C(NCC1CCc2ccccc2N1Cc1ccccc1)C1CC1 (racemic),,,0.2,291,0.3,38,
O=C(NCC1CCc2ccccc2N1Cc1ccccc1)C1CCC1 (racemic),,,6.2,633,,< 15,
CCC(=O)NCC1CCc2c(OC)cccc2N1C (racemic),1.7,112,0.5,0.03,0.5,122,
CCC(=O)NCC1CCc2ccccc2N1C (racemic),0.9,69,0.2,0.7,0.6,122,
CC(=O)NCC1CCc2ccccc2N1CCc1ccccc1 (racemic),,,3,171,,< 15,
CCCN1c2ccccc2CCC1CNC(C)=O (racemic),2,39,0.1,5.8,0.2,58,
CCC(=O)NCC1CCc2ccccc2N1CC(=O)NC (racemic),,,385,> 10000,,,
CCC(=O)NCC1CCc2ccccc2N1c1ccccc1 (racemic),6.2,69,0.06,1.6,0.5,90,
CCNC(=S)NCC1CCc2ccccc2N1C (racemic),809,76,15,22,66,73,
CCC(=O)NCCC1CCc2ccccc2N1Cc1ccccc1 (racemic),,,1.6,326,4.7,59,
